Most compounds without a hit are left out; they make up all but 1.1% or so of the library.
PMI activator: phosphomannose isomerase (human) activation | purified human PMI, coupled resazurin fluorescence, 20 min; stronger effect = higher value; 1 = vehicle control, 0 substrate-free wells | P34949 | activation factor at 20 µM | AID 1214 | 0.005% of 190,000 active;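 active means activation factor of 2 or more at 20 µM, relative to plate controls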
Target sequence (P34949 whole entry, looked up): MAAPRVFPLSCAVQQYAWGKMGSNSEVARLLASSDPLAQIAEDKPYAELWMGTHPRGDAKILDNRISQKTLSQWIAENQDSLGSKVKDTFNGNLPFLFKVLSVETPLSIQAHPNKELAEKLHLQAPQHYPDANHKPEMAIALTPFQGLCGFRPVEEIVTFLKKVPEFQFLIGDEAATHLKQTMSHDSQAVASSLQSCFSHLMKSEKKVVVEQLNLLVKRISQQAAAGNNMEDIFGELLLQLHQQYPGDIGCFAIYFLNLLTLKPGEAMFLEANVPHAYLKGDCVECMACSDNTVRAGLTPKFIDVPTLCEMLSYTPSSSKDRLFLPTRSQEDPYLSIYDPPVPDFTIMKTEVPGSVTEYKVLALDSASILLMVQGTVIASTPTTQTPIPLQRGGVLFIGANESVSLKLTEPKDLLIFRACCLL
PMI act hi M6P: activators of human phosphomannose isomerase at near-saturating mannose 6-phosphate; P34949; coupled PMI enzyme assay, resazurin fluorescence, 20 min; stronger effect = higher value; 1 = untreated enzyme, 0 = substrate-free blank; activation factor at 20 µM; 0.34% of 190,000 active;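 active means activation factor of 2 or more at 20 µM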
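test system = human PMI in coupled enzyme assay | medium = HEPES-buffered pH 7.4 with magnesium and detergent | also added = 1.0 mM mannose-6-phosphate substrate with 0.22 mM NADP+ | compound = 20 µM single dose | times = 20 min incubation at room temperature | measured by = resorufin fluorescence (Ex 544/Em 590 nm) from resazurin via diaphorase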
Diaph inh CS: inhibits diaphorase or chemically oxidizes, flagging diaphorase assay artifacts; inhibition, % at 20 µM; diaphorase resazurin-to-resorufin fluorescence, NADH, 16 min; bacterial (C. kluyveri) enzyme, not human; 0.69% of 190,000 active;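 active means primary screen inhibition at 20 µM above a set limit, cut at about 50% in these data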;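 further: plate controls were DMSO with full reaction for no effect and wells lacking NADH for full effect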
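controls = No-NADH positive control and DMSO neutral control | system = Clostridium kluyveri diaphorase enzyme | timing = reaction incubation of 16 min at room temperature | signal = resorufin fluorescence 544/590 nm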
G6PDH CS: inhibits Leuconostoc G6PDH, flagging false hits in G6PDH-based assays | Purified L. mesenteroides G6PDH, diaphorase/resazurin coupled fluorescence, 45 min | AID 1020 | 0.12% of 200,000 active | inhibition, % at 5 µM; in the data active means inhibition above about 50%
Diaph act CS: activates diaphorase or chemically reduces, flagging diaphorase assay artifacts; Diaphorase/resazurin coupled assay, resorufin fluorescence, 16 min; stronger effect = higher value; 1 = vehicle wells, 0 = NADH-free wells; activation factor at 20 µM; 0.005% of 190,000 active; AID 1229;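 active means diaphorase activity raised at least twofold by the compound at 20 µM; inactive means activation factor below 2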
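Test system: Clostridium kluyveri diaphorase, purified enzyme. Buffer or medium: 50 mM HEPES pH 7.4 buffer plus MgCl2 and Tween 20. Also added: 0.114 mM NADH and 0.1 mM resazurin, final amounts. Dosing: compound 20 µM once, DMSO 1%. Schedule: 16 min enzyme reaction, ambient temperature. Detection: fluorescence of resorufin, 544 nm excitation, 590 nm emission.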
* = called active by the depositor; . = no result shown.

SMILES	PMI activator	PMI act hi M6P	Diaph inh CS	G6PDH CS	Diaph act CS
CCN(CC)CCNC(=O)c1[nH]c2ccc(OCc3ccccc3)cc2c1C	1	1	-25	0	1.3
CCNc1nc(NCC)nc(N/N=C/c2ccc(O)c(O)c2)n1	0.4	0.8	61*	19	0.4
CCCCC(=O)Nc1ccc(C(=O)N(CC)c2ccccc2C)cc1	1.1	1.1	13	6	0.9
COCCn1c(-c2ccccc2)nc2c(c(=O)c3ccccc3n2C)c1=O	1	0.9	5	8	0.9
CN(C)c1cc(N/N=C/c2ccc(Cl)cc2)nc(N(C)C)n1	0.3	0.3	54*	43	0.5
CC1=C(C)C(=O)N(c2ccccn2)C1=O	1.2	1.1	1	10	1
O=C(CSc1nnnn1C1CCCCC1)NCCc1ccccc1	0.9	1	8	12	0.9
CC(C)(C)C(=O)Cn1nc(Cl)nc1Cl	1.2	1.1	-9	3	1.1
Brc1c(NC2=NCCN2)ccc2nccnc12	0.5	0.4	59*	26	0.4
CC/C(=N/Nc1ccccc1C)c1cnnc(SC)n1	1.5	2.3*	19	-1	0.8
CCCSC1=C(C#N)C(c2cc(OC)ccc2OC)CC(=O)N1 (stereo not given)	0.9	0.8	13	7	0.9
Cc1ccc(-n2c(C)cc(C(=S)N3CCOCC3)c2C)cc1C	0.9	0.9	13	7	0.9
COc1cc(-c2nnc(SCc3cc(=O)oc4cc(O)c(O)cc34)o2)cc(OC)c1OC	0.4	0.5	67*	0	0.3
O=c1c2cc(Br)ccc2nc(-c2ccc([N+](=O)[O-])cc2)n1O	1	1.2	17	9	0.8
CCOC(=O)CSc1cccc2cccnc12	1	1	4	-1	1
Cc1ccccc1-n1c(SC/C(O)=C(\C#N)c2nc3ccccc3[nH]2)nnc1-c1ccncc1	0.9	0.8	43	-1	0.6
c1ccc(CCn2nnnc2CN2CCCc3ccccc32)cc1	1	2.1*	12	8	0.9
Cc1ccc(S(=O)(=O)NC(=O)CSc2nc3ccccc3s2)cc1	0.9	1	10	2	0.9
C/C(=N/Nc1ccc(C)cc1)C1(C)N(O)C(C)(C)C(c2ccco2)=[N+]1[O-] (stereo not given)	1.9	2.7*	5	8	0.9
O=C(COC(=O)c1c(F)cccc1F)Nc1ccc2[nH]c(=O)[nH]c2c1	0.9	0.8	9	10	0.9
CCN(CC)CCNC(=O)CSc1c2c(nc3cc(Cl)ccc13)CCCC2	0.7	0.4	53*	6	0.5
O=C1CCCC2=C1C(c1cccs1)Nc1ccc3ncccc3c12 (stereo not given)	0.9	0.8	3	3	1
COc1ccc(OC)c(/C=N/NC(=O)CSc2cc(C)nc3c(OC)cccc23)c1	1	1.1	15	9	0.9
COC(=O)c1c(NC(=O)c2cccc([N+](=O)[O-])c2)sc(C(N)=O)c1C	0.8	1	72*	5	0.3
N#Cc1cc([N+](=O)[O-])cnc1Nc1ccccc1	1	1	12	1	0.9
SMILES	PMI activator	PMI act hi M6P	Diaph inh CS	G6PDH CS	Diaph act CS
CC(C)c1ccc(/C=C2\NC(=S)N(Cc3cccnc3)C2=O)cc1	0.9	1	18	2	0.8
CCOC(=O)C(NCc1ccc(F)cc1)(NC(=O)c1ccccc1)C(F)(F)F (stereo not given)	1.1	1.1	-13	8	1.1
CCc1ccc2c(CN3CCc4cc(OC)c(OC)cc4C3)cc(=O)oc2c1	1.5	2.2*	10	10	0.9
CCOc1ccc(NC(=O)CN2CCN(CC(=O)c3ccc(OCC)cc3)CC2)cc1	1.6	2*	-2	-12	1
O=C(NCc1ccco1)C(c1cccs1)N(C(=O)C1COc2ccccc2O1)c1cccc(O)c1 (stereo not given)	0.9	0.9	8	10	0.9
CC1=C/C(=C\c2ccc(Br)o2)C(=O)O1	1.1	1.1	17	-15	0.8
COc1cc(/C=N/Nc2cccc(C)c2)cc(Br)c1O	1.7	2.4*	19	2	0.8
Nc1cc(Cl)ccc1N1CCCCC1	0.9	0.8	20	11	0.8
O=C(COc1cccc(F)c1)Nc1ccc2[nH]c(=O)[nH]c2c1	0.9	0.8	55*	10	0.4
c1coc(C2Nc3cccc4cccc(c34)N2)c1	0.9	1.3	70*	21	0.3
COc1ccc(N2CSC3=C(C#N)C(c4cccs4)CC(=O)N3C2)cc1 (stereo not given)	1.1	0.9	53*	38	0.5
Cc1nnc(NN2CCOCC2)[nH]c1=O	0.9	0.8	14	4	0.9
O=C1CSC(=Nc2ccccc2)N1	0.9	1	9	2	0.9
CN1C(=O)C2(Nc3ccccc3-c3nc4ccccc4n32)c2ccccc21 (stereo not given)	0.9	1	84*	1	0.2
COc1ccc(NC(=O)CSc2nc3c(c(-c4cccs4)c2C#N)CN(C)CC3)cc1OC	0.4	0.4	57*	14	0.4
COc1ccc(N2CSC3=C(C#N)C(c4ccc(OC)c(OC)c4)CC(=O)N3C2)c(OC)c1 (stereo not given)	0.6	1.1	58*	43	0.4
S=c1[nH]ncn1/N=C/c1cccc(Oc2ccccc2)c1	0.8	0.9	85*	8	0.2
CC1=C(C(=O)Nc2ccccc2C)C2(CCCCC2)C(C(N)=O)C(=S)N1 (stereo not given)	1.5	2*	10	18	0.9
O=C1Nc2ccccc2C12Nc1ccccc1-c1nc3ccccc3n12 (stereo not given)	1	1	39	0	0.6
CC(C)N1CCN(Cc2ccc3c(c2)Cc2ccccc2-3)CC1CCO (stereo not given)	.	.	.	18	.
O=S(=O)(Nc1ccc2c(c1)nc1n2CCN(Cc2ccccc2)C1)c1ccc(F)cc1	1.6	2.1*	24	10	0.8
CC(=O)OCCNc1cc(N2CCN(C)CC2)c2noc3c2c1C(=O)c1ccccc1-3	0.9	0.5	21	22	0.8
Cc1c(NC(=S)N/N=C\c2ccccc2O)c(=O)n(-c2ccccc2)n1C	1.1	1.3	4	11	1
Cc1c(Br)c(=O)oc2c(Br)c(O)ccc12	1.3	1.1	5	0	0.9
O=C1OC(/C=C/c2ccc(Cl)cc2)=NC/1=C/c1ccco1	1	1.1	12	2	0.9
Cc1[nH]n(-c2ccccc2)c(=O)c1/C=N/NC(=O)COc1ccccc1[N+](=O)[O-]	0.9	0.4	53*	-1	0.5
CC1=C/C(=N\OS(=O)(=O)c2ccccc2)C(C(C)C)=CC1=O	0.2	0.1	101*	40	0
Nc1ccc(N2CCCCC2)c2nonc12	0.6	0.3	30	54*	0.7
CCOC(=O)c1ccc(NC(=O)CSc2nnnn2CCCO)cc1	0.9	0.9	6	11	0.9
O=C(Oc1cccc2cccnc12)c1cccc([N+](=O)[O-])c1	0.8	0.6	34	59*	0.7

High-throughput results deposited in PubChem by Sanford-Burnham Center for Chemical Genomics.
